{"data": "Published values from different studies", "target": "RAC-alpha serine/threonine-protein kinase (AKT1, Homo sapiens, UniProt P31749)", "note": "Protocols differ between the studies behind these lines."}
{"SMILES": "COc1ccc2[nH]c3c4[nH]c5ccc(OC)cc5c4c4c(c3c2c1)C(=O)NC4=O", "effect on": "binding", "concentration": "1 µM", "measurement": "remaining binding", "result": "72%"}
{"SMILES": "Cc1cc(O)c(-c2ccc([C@@H](C)CN(C)C)cc2)c2c1[nH]c(=O)c1sccc12", "effect on": "enzyme activity", "action": "inhibitor", "concentration": "0.1 µM", "measurement": "inhibition", "result": "-0.622%"}
{"SMILES": "COc1ccc2oc(-c3ccc4nc(N)oc4c3)c/c(=N\\c3ccccc3NC(=O)CCN)c2c1", "effect on": "binding", "concentration": "1 µM", "measurement": "remaining binding", "result": "91%"}
{"SMILES": "CO[C@@H]1[C@H](N(C)C(=O)c2ccccc2)C[C@H]2O[C@]1(C)n1c3ccccc3c3c4c(c5c6ccccc6n2c5c31)C(=O)NC4", "effect on": "enzyme activity", "action": "inhibitor", "concentration": "1 µM", "measurement": "inhibition", "result": "7%"}
{"SMILES": "N#Cc1ccc(NC(=O)Nc2ccccc2)cc1", "effect on": "cell-free assay", "technique": "competition with immobilised ligand", "concentration": "25 µM", "measurement": "remaining binding", "result": "100%"}
{"SMILES": "C1=C/COCc2cc(ccc2OCCN2CCCC2)Nc2nccc(n2)-c2cccc(c2)COC/1", "effect on": "binding", "concentration": "0.1 µM", "measurement": "remaining binding", "result": "100%"}
{"SMILES": "CCCCC(=O)Nc1ccc(-c2ccc3ncn(CCC)c(=O)c3c2)cn1", "effect on": "binding", "technique": "competition with immobilised ligand", "concentration": "0.5 µM", "measurement": "remaining binding", "result": "100%"}
{"SMILES": "C=CC(=O)N1CCC([C@@H]2CCNc3c(C(N)=O)c(-c4ccc(Oc5ccccc5)cc4)nn32)CC1", "effect on": "enzyme activity", "action": "inhibitor", "concentration": "1 µM", "measurement": "inhibition", "result": "7%"}
{"SMILES": "Cc1ccc(NC(=O)c2ccnc(C(F)(F)F)c2)cc1-c1cc(OCCO)nc(N2CCOCC2)c1", "effect on": "binding", "concentration": "1 µM", "measurement": "remaining binding", "result": "99%"}
{"SMILES": "C#Cc1cnc(Nc2ccnc(CO)c2)nc1Nc1ccccc1S(C)(=O)=NC#N (stereo not shown)", "effect on": "cell-free assay", "concentration": "1 µM", "measurement": "remaining signal", "result": "100%"}
